Screens deposited in PubChem BioAssay by several laboratories.
Many of the other results were omitted from the sample, so hits are more common in it than they were.
ROMK mod: human ROMK K+ channel modulation, primary screen; P48048; Tet-inducible ROMK, thallium flux fluorescence; actives lie on both sides; B-score at 10 µM; 130,000 compounds, 2% hits;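 active = signal ratio slope over the read window, or its plate-corrected B-score, at least 3 SD from the plate mean, either direction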;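 also: B-score of the F/F0 ratio slope over 7 to 12 s after thallium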
Target sequence (P48048 whole entry, looked up): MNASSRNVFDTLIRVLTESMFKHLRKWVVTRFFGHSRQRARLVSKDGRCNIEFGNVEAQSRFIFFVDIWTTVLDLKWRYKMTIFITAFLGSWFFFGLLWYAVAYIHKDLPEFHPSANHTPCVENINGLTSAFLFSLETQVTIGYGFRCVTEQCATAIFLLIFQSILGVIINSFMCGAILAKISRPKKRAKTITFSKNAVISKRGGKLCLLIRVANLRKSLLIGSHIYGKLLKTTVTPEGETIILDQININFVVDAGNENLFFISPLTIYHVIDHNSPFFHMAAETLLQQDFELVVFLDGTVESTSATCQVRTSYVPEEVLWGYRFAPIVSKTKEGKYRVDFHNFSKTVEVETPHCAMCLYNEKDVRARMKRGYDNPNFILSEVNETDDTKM
Biofilm kill mix: mixtures killing C. albicans biofilm; 120,000 compounds, 0.02% hits; AID 1242; C. albicans biofilm persisters + clotrimazole, fluorescence viability; primary screen in compound mixtures of four per well; inhibition, % at 7.6 µM;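 active = inhibition above 30.3% in the primary screen of four-compound pools, then above 30% when the compound was retested; inconclusive = passed the primary limit but could not be retested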;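 also: compounds exposed to preformed 24 h biofilms for 48 h; 0% = untreated biofilm control and 100% = clotrimazole plus chlorhexidine kill blank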
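Incubation: 24 h biofilm formation, then 48 h compound exposure, 37 °C | Material: C. albicans biofilms | Buffer or medium: RPMI/MOPS medium, pH 7.0 | Measured by: 2-h Alamar Blue fluorescence, 535/590 nm excitation/emission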
ROMK hit retest: human ROMK channel modulation, retest confirmation | 3,000 compounds, 54% hits | ROMK thallium flux, fluorescence ratio; hits give low values | shares compounds with ROMK mod | normalized thallium flux (F/F0 slope) at 10 µM;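 active = Flux at 10 µM at least 3 SD below or above vehicle control mean in one or both replicates; inconclusive = no clear call, values can overlap the other calls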
The depositor's hits bear a star.

For Cc1ccc2c(c1)C1CN(C)CCC1N2C(=S)NC(=O)c1ccc(Cl)cc1Cl (stereo unspecified) the results were Biofilm kill mix 11.
Screening CCCN1CCN(CCCNC(=O)c2cc3c(=O)[nH]c4ccccc4c3s2)CC1 returned ROMK mod -3.8*, Biofilm kill mix 13 and ROMK hit retest 0.059*.
Screening COc1ccc(-n2cc(-c3ccccc3)c3c(NN4CCOCC4)ncnc32)cc1 returned ROMK mod -2.3 and Biofilm kill mix 11.
Cc1ccc(OCc2nnc(SCC(=O)C(C)(C)C)n2Cc2ccco2)cc1 was read as ROMK mod -3.6* and ROMK hit retest 0.075.
For Cc1cc(=O)n2[nH]cc(C(=O)O)c2n1 the results were Biofilm kill mix 8.
For Cc1cccc(C(=O)NC(=S)NNC(=O)c2cccs2)c1 the results were Biofilm kill mix 11.
For COCCc1nnc(NC(=O)Cc2ccccc2)s1 the results were ROMK mod 0.66.
Screening CCOC(=O)c1cc(C)sc1NC(=S)Nc1ccccc1 returned ROMK mod 1.3.
Screening O=C(CSc1ccccn1)Nc1ccc(F)c([N+](=O)[O-])c1 returned ROMK mod -0.21 and Biofilm kill mix 18.
For COc1ccc(OCC(=O)Nc2ccccc2C(=O)N2CCOCC2)cc1 the results were ROMK mod 3*, Biofilm kill mix 19 and ROMK hit retest 0.08.
For CCCCCCCN1C2=NCCN2c2ccccc21 the results were Biofilm kill mix 9.
Cc1ccc(-n2nnnc2SCC(=O)Nc2sc(C)c(C)c2C#N)cc1C was read as ROMK hit retest 0.073.
For COc1ccccc1/C=N/N1C(=O)C(CC(=O)Nc2ccc([N+](=O)[O-])cc2OC)SC1=Nc1cccc(C)c1C (stereo unspecified) the results were ROMK mod 2.7*, Biofilm kill mix 15 and ROMK hit retest 0.089.
`COCC(=O)Nc1ncc(S(=O)(=O)c2ccc([N+](=O)[O-])cc2)s1` gave ROMK mod 0.47 and Biofilm kill mix 13.
`N#C/C(=C\c1cccc([N+](=O)[O-])c1)C(=O)NCC1CCCO1` (stereo unspecified) gave ROMK mod -11*, Biofilm kill mix 9 and ROMK hit retest 0.042*.
`Cc1cc(/C=N/NC(=O)c2ccncc2)c(C)n1-c1cccc(C(F)(F)F)c1` gave Biofilm kill mix 15.
`Cc1nc2c(C)cccn2c1/C(O)=C1\C(=O)C(=O)N(CCN2CCOCC2)C1c1ccncc1` (stereo unspecified) gave ROMK mod 1.
COC(=O)c1cccnc1NC(=S)NNC(=O)c1ccccc1 was read as ROMK mod 2.2* and ROMK hit retest 0.074.
Screening O=C1c2oc3ccc(F)cc3c(=O)c2C(c2cccc(O)c2)N1CCCN1CCOCC1 (stereo unspecified) returned ROMK mod -2.3*, Biofilm kill mix -6 and ROMK hit retest 0.075.
For CCc1ccccc1N(CC(=O)OC)S(C)(=O)=O the results were ROMK mod 0.15.
For COc1cc(S(=O)(=O)NC2CCCC2)ccc1F the results were ROMK mod 0.092.
`COC(=O)/C=C1\SC(=NC(=O)c2ccc(C)cc2)NC1=O` gave ROMK mod -4.1*, Biofilm kill mix 8 and ROMK hit retest 0.045*.
Screening COc1cccc(-c2csc(N3CCN(C(=O)Nc4ccc(F)cc4)CC3)n2)c1 returned ROMK mod -2.3 and Biofilm kill mix 16.
`Cc1ccc(Nc2nnc(SCC(=O)NC(Cc3c[nH]c4ccccc34)C(=O)O)s2)cc1` (stereo unspecified) gave ROMK mod 1.7 and Biofilm kill mix 15.
COc1ccccc1NS(=O)(=O)c1cccc(NC(=O)c2cc3ccccc3oc2=O)c1 was read as ROMK mod -1.2 and Biofilm kill mix -7.
O=c1c2ccccc2c(C=NCc2ccccn2)c(O)n1-c1ccccc1 was read as Biofilm kill mix 17 and ROMK hit retest 0.088.
O=c1c(Cc2ccccc2)c(O)c2cccc3c4c(n1c23)CCCC4 was read as ROMK mod 3.8*, Biofilm kill mix 13 and ROMK hit retest inconclusive.
`Cc1cccc(S(=O)(=O)c2c(C)cc(C)nc2Cl)c1` gave ROMK mod 1.5 and Biofilm kill mix 5.
For Nc1ccc(S(=O)(=O)NC2=NCCCCC2)cc1N the results were ROMK mod -0.42 and Biofilm kill mix 20.
`COc1ccc([N+](=O)[O-])cc1NCc1cccc([N+](=O)[O-])c1` gave Biofilm kill mix 4.
Screening O=C(O)Cc1ccc(N=Cc2c(O)ccc3ccccc23)cc1 returned Biofilm kill mix 14 and ROMK hit retest 0.081.
Screening CNC(=S)NNc1nc(C)cc(C)n1 returned ROMK mod 0.36 and Biofilm kill mix 7.
`COc1cc(C)c(NC(=O)C(=S)N2CCCC2)cc1C` gave ROMK mod 0.37 and Biofilm kill mix 15.
`CC(C)N1CCC(N2CCN(Cc3ccc(C#CC(C)(C)O)s3)CC2CCO)CC1` (stereo unspecified) gave ROMK mod 0.85 and Biofilm kill mix 14.
Screening O=C(c1ccc2ccccc2c1)C1CCCN(C(=O)CCn2cnnn2)C1 (stereo unspecified) returned ROMK mod -0.65 and Biofilm kill mix -3.
`COc1ccc(NC(=O)CSc2ncnc3c2cnn3Cc2ccccc2)cc1` gave ROMK mod 0.0025.
COCCN(CCOC)C(=S)Nc1cc(S(=O)(=O)N(C)C)ccc1C was read as ROMK mod 4.3*, Biofilm kill mix 10 and ROMK hit retest 0.082.
CN(C)c1ccc(/C=N/NC(=O)c2ccc3nc[nH]c3c2)cc1 was read as ROMK mod 0.55 and Biofilm kill mix 4.
For Cc1ccc(-c2ccc(SCC(=O)NCC3CCCO3)nn2)cc1 (stereo unspecified) the results were ROMK mod -0.024 and Biofilm kill mix 23.
`COc1cccc(NC(=S)NC2CC3CCCC(C2)N3C2CCCC2)c1` (stereo unspecified) gave ROMK mod -2 and Biofilm kill mix 19.
For COc1ccc(/C=N/NC(=S)SC)cc1OC the results were ROMK mod 1.7 and Biofilm kill mix 4.
Screening CCCCNC(=O)CN1C(=O)c2cccc(N)c2C1=O returned ROMK mod -2.5, Biofilm kill mix 5 and ROMK hit retest 0.055*.
CCOC(=O)C1(CCOc2ccccc2)CCN(Cc2cccn2-c2ncccn2)CC1 was read as ROMK mod -3.7*, Biofilm kill mix 0 and ROMK hit retest inconclusive.
`CC(=O)Nc1ccc(S(=O)(=O)NCCC(=O)NCCc2ccc(F)cc2)cc1` gave ROMK hit retest 0.081.
For CCCCCC(=O)Cc1cc(O)cc2c1C(=O)Oc1cc(O)c(C(=O)O)c(CCCCC)c1O2 the results were Biofilm kill mix 11.
`COc1ccc(CN2CCc3ccccc3C2)c(OC)c1` gave Biofilm kill mix 15.
For CCCCOC(=O)Nc1cc(C(=O)OC)ccc1C(=O)OC the results were ROMK mod 3.8* and ROMK hit retest 0.073.
For CCOC(=O)CS(=O)(=O)c1nc(-c2ccccc2)cc(C(F)(F)F)n1 the results were ROMK mod -4.5*, Biofilm kill mix 13 and ROMK hit retest 0.059*.
Screening Cc1ccc(S(=O)(=O)Nc2ccc(NC(=O)CN3CCCCC3)cc2)cc1 returned ROMK mod 0.39.
